Reference: ChEMBL document CHEMBL5325511, “Discovery of N-(4-(Aminomethyl)phenyl)-5-methylpyrimidin-2-amine Derivatives as Potent and Selective JAK2 Inhibitors” (ACS Med Chem Lett, 2023)

Legend:
[1] = target: Tyrosine-protein kinase JAK1 (Homo sapiens, UniProt P23458); assay: Inhibition of JAK1 (unknown origin) in presence of Mg/ATP mixture by [gamma p33]-ATP based radiometric assay
Procedure, shortened: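 IC50 values determined by Eurofins Discovery.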

[2] = Cmax in Sprague-Dawley rat at 5 mg/kg, po measured upto 24 hrs by LC-MS/MS analysis; type: ADME, organism-based; design: dose 5 mg/kg, time < 24 hrs, route po; conditions: in vivo, 24 h
Procedure, shortened: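 Sprague–Dawley rats, n = 5, dosed at 5 mg/kg as a solution in 2% ethanol and 1% Tween 80, pH 5.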

Sequence of Tyrosine-protein kinase JAK1 (P23458 whole entry): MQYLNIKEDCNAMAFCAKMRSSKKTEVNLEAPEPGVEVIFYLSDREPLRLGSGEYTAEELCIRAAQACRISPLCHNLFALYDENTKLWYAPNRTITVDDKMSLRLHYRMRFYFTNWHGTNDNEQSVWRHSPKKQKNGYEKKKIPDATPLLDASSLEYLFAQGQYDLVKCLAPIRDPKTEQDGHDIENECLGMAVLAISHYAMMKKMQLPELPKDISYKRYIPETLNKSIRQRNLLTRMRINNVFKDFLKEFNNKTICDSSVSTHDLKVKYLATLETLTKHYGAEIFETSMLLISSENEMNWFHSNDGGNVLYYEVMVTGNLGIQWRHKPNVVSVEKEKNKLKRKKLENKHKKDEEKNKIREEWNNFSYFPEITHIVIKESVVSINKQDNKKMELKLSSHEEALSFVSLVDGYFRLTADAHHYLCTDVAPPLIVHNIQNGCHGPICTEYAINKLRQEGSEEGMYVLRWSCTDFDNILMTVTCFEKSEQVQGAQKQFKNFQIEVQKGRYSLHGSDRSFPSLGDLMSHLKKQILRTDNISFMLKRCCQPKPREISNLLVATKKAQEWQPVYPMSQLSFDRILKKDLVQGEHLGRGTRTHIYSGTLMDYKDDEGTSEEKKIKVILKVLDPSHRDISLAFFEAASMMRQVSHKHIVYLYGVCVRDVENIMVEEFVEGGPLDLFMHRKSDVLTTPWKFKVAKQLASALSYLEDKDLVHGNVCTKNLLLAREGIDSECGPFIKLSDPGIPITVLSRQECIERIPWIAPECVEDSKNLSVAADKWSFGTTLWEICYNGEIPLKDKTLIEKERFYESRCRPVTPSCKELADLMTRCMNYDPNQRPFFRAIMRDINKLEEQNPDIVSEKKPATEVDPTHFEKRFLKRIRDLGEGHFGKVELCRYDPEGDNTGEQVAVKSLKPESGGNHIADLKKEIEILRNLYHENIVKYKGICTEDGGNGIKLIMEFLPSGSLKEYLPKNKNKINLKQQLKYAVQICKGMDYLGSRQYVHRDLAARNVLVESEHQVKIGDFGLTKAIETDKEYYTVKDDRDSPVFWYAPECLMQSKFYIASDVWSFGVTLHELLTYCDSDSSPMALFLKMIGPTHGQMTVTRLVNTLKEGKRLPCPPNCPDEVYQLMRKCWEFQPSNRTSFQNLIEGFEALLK

IC50 [1]: 193 nM
Cmax [2]: 121.4 ng/mL
SMILES: C=CS(=O)(=O)NCc1ccc(Nc2ncc(C)c(-c3cnn(C(C)C)c3)n2)cc1
